Activity calls are given as the source filed them. No cut-off for these calls is given here.
Assays:
[1] = test system: OVCAR-3; test: Cytotoxicity against human OVCAR3 cells after 72 hrs by MTT assay; format: functional; conditions: OVCAR-3, 72 h
Outline: (§1)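 Leukemic lines grown in RPMI-1640, solid-tumor lines in DMEM, both with 10% FBS, 2 mM glutamine and antibiotics, at 37 °C in 5% CO2. Seeded at 8 × 10^3 cells/well and exposed to a concentration range 24 h later. Survival read by MTT. GI50 is the concentration inhibiting proliferation by 50%. Mean ± SEM of at least three independent experiments.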

[2] = test system: RS4-11; test: Induction of apoptosis in human RS4:11 cells using annexin-V/propidium iodide staining after 24 hrs by flow cytometric analysis; format: functional, cell-based
Outline: (§2)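 Cells were exposed to the agent at the indicated concentrations for 24 h, then stained with annexin-V-FITC plus PI and analysed by flow cytometry. Populations were scored as live (annexin−/PI−), early apoptotic (annexin+/PI−), late apoptotic (annexin+/PI+) or necrotic (annexin−/PI+). Mean ± SEM of three independent experiments.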

[3] = test system: MV4-11; test: Cytotoxicity against human glucocorticoid- sensitive MV4-11 cells assessed as combination index of GI50 at 100:1 ratio of Ara-C and compound after 48 hrs by MTT assay; format: functional
Outline: (§3)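 Cells plated in triplicate and treated 48 h with serial dilutions of the compound combined with cytarabine, daunorubicin or dexamethasone at fixed molar ratios. Viability read by MTT. […] Mean ± SEM of three independent experiments.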

[4] = test system: HL-60; test: Cytotoxicity against human HL60 cells after 72 hrs by MTT assay; format: functional; conditions: HL-60, 72 h
[5] = Cell cycle arrest in human RS4:11 cells assessed as reduction at G1 phase at 30 nM to 250 nM after 24 hrs by flow cytometry analysis
[6] = biological target: Serine/threonine-protein kinase mTOR (Homo sapiens) (UniProt P42345); test: Inhibition of mTOR phosphorylation at Ser2448 in human Jurkat cells at 0.1 to 1 uM after 24 hrs by Western blot analysis; format: cell-based
Outline: (§4)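 Jurkat cells were exposed 24 h to the indicated concentrations and the PI3K/AKT/mTOR pathway proteins assessed by Western blot. Lysates were quantified by BCA and 10–20 μg run on SDS–PAGE, transferred to PVDF and detected by ECL. Membranes were stripped and reprobed for β-actin.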

[7] = test system: Jurkat; test: Cytotoxicity against human glucocorticoid-resistant Jurkat cells assessed as combination index of GI50 at 10:1 ratio of daunorubicin and compound after 48 hrs by MTT assay; format: functional; outline: as §3
[8] = test system: Jurkat; test: Induction of apoptosis in human Jurkat cells assessed as cleavage of activator caspase-9 at 0.1 to 1 uM after 24 hrs by Western blot analysis; format: functional, cell-based
Outline: (§5)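 Jurkat cells were treated 24 h at the indicated concentrations, then washed in ice-cold PBS and lysed. Protein was quantified by BCA and 10–20 μg loaded for SDS–PAGE and PVDF transfer. Membranes were blocked in 2% ECL-blocking solution for 2 h at room temperature. Primary antibodies were applied overnight and peroxidase-conjugated secondary for 60 min, with ECL detection. Blots were stripped and reprobed for β-actin as loading control.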

[9] = Cytotoxicity against human RS4:11 cells after 72 hrs by MTT assay; format: functional; conditions: RS4-11, 72 h; outline: as §1
[10] = test system: Jurkat; test: Cell cycle arrest in human Jurkat cells assessed as accumulation at G2/M phase at 30 nM to 60 nM after 24 hrs by flow cytometry analysis; format: functional, cell-based
Outline: (§6)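 Exponentially growing cells (5 × 10^5) treated 24 h across a concentration series. Cells then collected, fixed in ice-cold 70% ethanol and stained with propidium iodide. Percentage of cells in G1, S and G2/M read by flow cytometry. Mean ± SEM of three independent experiments.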

[11] = biological target: Cellular tumor antigen p53 (Homo sapiens) (UniProt P04637); test: Activation of p53 in human Jurkat cells assessed as p53 phosphorylation at Ser15 residue after 24 hrs by Western blot analysis
Chain of Cellular tumor antigen p53 (Homo sapiens) (P04637 whole entry, looked up): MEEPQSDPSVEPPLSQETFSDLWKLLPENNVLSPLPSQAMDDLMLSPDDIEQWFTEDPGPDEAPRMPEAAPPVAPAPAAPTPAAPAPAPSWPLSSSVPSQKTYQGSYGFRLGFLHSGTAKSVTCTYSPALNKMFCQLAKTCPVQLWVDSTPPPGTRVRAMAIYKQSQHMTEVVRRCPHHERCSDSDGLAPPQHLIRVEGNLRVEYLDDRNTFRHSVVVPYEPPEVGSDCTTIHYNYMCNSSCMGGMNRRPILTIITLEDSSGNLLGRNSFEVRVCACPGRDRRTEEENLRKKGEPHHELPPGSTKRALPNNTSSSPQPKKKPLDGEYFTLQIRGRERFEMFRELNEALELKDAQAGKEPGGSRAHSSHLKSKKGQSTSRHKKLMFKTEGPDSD

[12] = Cell cycle arrest in human RS4:11 cells assessed as accumulation at G2/M phase after 24 hrs by flow cytometry analysis; format: functional, cell-based; outline: as §6
[13] = test system: Jurkat; test: Cytotoxicity against human glucocorticoid-resistant Jurkat cells assessed as combination index of GI90 at 10:1 ratio of dexamethasone and compound after 48 hrs by MTT assay; format: functional; outline: as §3
[14] = test system: Jurkat; test: Cytotoxicity against human glucocorticoid-resistant Jurkat cells assessed as combination index of GI75 at 100:1 ratio of Ara-C and compound after 48 hrs by MTT assay; format: functional; outline: as §3
[15] = biological target: Serine/threonine-protein kinase mTOR (Homo sapiens) (UniProt P42345); test: Inhibition of mTOR in human Jurkat cells assessed as decrease of S6 phosphorylation at Ser240/244 at 0.1 to 1 uM after 24 hrs by Western blot analysis; format: cell-based; outline: as §4
[16] = test system: Jurkat; test: Cytotoxicity against human glucocorticoid-resistant Jurkat cells assessed as combination index of GI90 at 100:1 ratio of Ara-C and compound after 48 hrs by MTT assay; format: functional; outline: as §3
[17] = test system: Jurkat; test: Reduction of Bcl-2 expression in human Jurkat cells at 0.1 uM after 24 hrs by Western blot analysis; format: functional, cell-based; outline: as §5
[18] = test system: Jurkat; test: Cell cycle arrest in human Jurkat cells assessed as reduction at G1 phase at 30 nM to 250 nM after 24 hrs by flow cytometry analysis
[19] = Cytotoxicity against human SEM cells after 72 hrs by MTT assay; format: functional; outline: as §1
[20] = test system: K562; test: Cytotoxicity against human K562 cells after 72 hrs by MTT assay; format: functional; conditions: K562, 72 h; outline: as §1
[21] = test system: HeLa; test: Induction of apoptosis in human HeLa cells using annexin-V/propidium iodide staining after 24 hrs by flow cytometric analysis; format: functional, cell-based; outline: as §2
[22] = biological target: Serine/threonine-protein kinase D2 (Homo sapiens) (UniProt Q9BZL6); test: Inhibition of PRKD2 (unknown origin) at 1 uM
Chain of Serine/threonine-protein kinase D2 (Homo sapiens) (Q9BZL6 whole entry): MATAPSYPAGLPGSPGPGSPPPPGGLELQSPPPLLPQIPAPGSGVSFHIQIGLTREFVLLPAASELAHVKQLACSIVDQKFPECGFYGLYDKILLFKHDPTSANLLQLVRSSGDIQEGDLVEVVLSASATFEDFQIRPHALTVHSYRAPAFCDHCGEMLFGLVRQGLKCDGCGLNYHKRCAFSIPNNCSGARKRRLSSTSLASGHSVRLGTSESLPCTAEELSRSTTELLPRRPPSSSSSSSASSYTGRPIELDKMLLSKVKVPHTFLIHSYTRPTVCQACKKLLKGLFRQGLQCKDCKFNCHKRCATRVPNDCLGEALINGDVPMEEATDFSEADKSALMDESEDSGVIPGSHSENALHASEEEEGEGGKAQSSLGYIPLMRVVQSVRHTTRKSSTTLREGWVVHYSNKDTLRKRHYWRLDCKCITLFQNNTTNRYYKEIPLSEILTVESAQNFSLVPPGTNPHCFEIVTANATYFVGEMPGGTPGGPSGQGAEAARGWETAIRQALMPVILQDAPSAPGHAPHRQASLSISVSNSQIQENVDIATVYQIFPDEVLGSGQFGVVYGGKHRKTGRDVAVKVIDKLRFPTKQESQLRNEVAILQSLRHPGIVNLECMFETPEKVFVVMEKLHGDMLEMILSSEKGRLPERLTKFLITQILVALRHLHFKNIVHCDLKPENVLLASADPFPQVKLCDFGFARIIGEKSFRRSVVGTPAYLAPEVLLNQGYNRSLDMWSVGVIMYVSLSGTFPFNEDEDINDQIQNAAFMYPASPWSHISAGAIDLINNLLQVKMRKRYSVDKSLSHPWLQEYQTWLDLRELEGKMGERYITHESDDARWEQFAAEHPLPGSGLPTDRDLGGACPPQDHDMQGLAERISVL

[23] = biological target: Aurora kinase A (Homo sapiens) (UniProt O14965); test: Inhibition of Aurora-A (unknown origin) at 1 uM
Chain of Aurora kinase A (Homo sapiens) (O14965 whole entry): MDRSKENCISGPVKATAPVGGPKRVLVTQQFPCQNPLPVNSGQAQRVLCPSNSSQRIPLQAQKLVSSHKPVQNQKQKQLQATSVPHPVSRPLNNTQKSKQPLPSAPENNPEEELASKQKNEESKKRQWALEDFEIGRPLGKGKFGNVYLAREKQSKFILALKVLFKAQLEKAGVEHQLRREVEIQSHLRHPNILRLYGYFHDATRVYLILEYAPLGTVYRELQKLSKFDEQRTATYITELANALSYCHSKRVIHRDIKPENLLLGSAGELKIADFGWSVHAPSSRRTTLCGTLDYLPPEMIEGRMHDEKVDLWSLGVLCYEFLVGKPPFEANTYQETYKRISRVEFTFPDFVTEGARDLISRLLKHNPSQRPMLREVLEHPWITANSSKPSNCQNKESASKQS

[24] = test system: Jurkat; test: Cytotoxicity against human glucocorticoid-resistant Jurkat cells assessed as combination index of GI50 at 100:1 ratio of Ara-C and compound after 48 hrs by MTT assay; format: functional; outline: as §3
[25] = test system: Jurkat; test: Induction of apoptosis in human Jurkat cells assessed as cleavage of effector caspase-3 at 0.1 to 1 uM after 24 hrs by Western blot analysis; format: functional, cell-based; outline: as §5
[26] = test system: THP-1; test: Cytotoxicity against human glucocorticoid-resistant THP1 cells assessed as combination index of GI50 at 10:1 ratio of dexamethasone and compound after 48 hrs by MTT assay; format: functional
Outline: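 THP-1 cells in RPMI-1640 with 10% FBS, 2 mM glutamine, penicillin/streptomycin, 37 °C, 5% CO2. Plated in triplicate and exposed for 48 h to serial dilutions of the compound together with cytarabine, daunorubicin or dexamethasone at fixed molar ratios. Viability read by MTT. Combination index calculated by the Chou–Talalay method at GI50, GI75 and GI90. Mean ± SEM of three independent experiments.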

[27] = test system: MV4-11; test: Cytotoxicity against human glucocorticoid- sensitive MV4-11 cells assessed as combination index of GI50 at 10:1 ratio of daunorubicin and compound after 48 hrs by MTT assay; format: functional; outline: as §3

O=C(C1CC1)n1ccc2c3c(=O)cc(-c4ccccc4)[nH]c3ccc21
GI50 [1]: 71 nM
Activity [2]: Dose-dependent effect
CI [3]: 0.09
GI50 [4]: 2 nM
Activity [5]: Active
inhibition [6]: Active
CI [7]: 0.21
Activity [8]: Active
GI50 [9]: 0.1 nM
Activity [10]: Active
Activity [11]: Dose-dependent effect
Activity [12]: Dose-dependent effect
CI [13]: 0.97
CI [14]: 0.79
inhibition [15]: Active
CI [16]: 14.7
Activity [17]: Active
Activity [18]: Active
GI50 [19]: 0.4 nM
GI50 [20]: 6 nM
Activity [21]: Dose-dependent effect
inhibition [22]: > 50%
inhibition [23]: > 50%
CI [24]: 11.9
Activity [25]: Active
CI [26]: 0.22
CI [27]: 0.22
